Screens: PubChem, several laboratories
A selection: hits, their analogues and other compounds. The true share with any hit is near 3.1%.
HSF1 inhib = HSF1 inhibitors in luciferase reporter cells, primary screen, cell-based, NIH3T3, luminescence | NIH3T3-HGL HSE-luciferase, MG132-induced, luminescence 8 h; stronger effect = lower value | activity change, negative = inhibition, % at 7.5 µM (by protocol) | 0.77% of 300,000 active;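 active means more than half of replicate wells show activity change below -50%, luminescence cut by over half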;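 further: luciferase reports HSF-1 transcriptional activity via heat shock element; 0% = median of DMSO wells and -100% = zero luminescence signal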
Hsp70 act = Hsp70 transcriptional activators, primary screen, cell-based, HeLa, Hsp70 promoter luciferase, luminescence, 10 µM; HeLa Hsp70 promoter luciferase reporter; scaled: vehicle 0, proteasome-inhibitor control 100%; activation, % at 10 µM; 0.04% of 200,000 active; AID 1203, 2008;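 active means activation above the mean across all tested compounds plus 3 SD, cutoff set per campaign, cut at about 5.5% in these data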;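 further: 100% = MG132 at 30 µM as the positive control and 0% = DMSO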
TbHK1 inh = Trypanosoma brucei hexokinase 1 inhibitors, primary screen, biochemical, G6PDH-coupled NADH absorbance, MLSCN library; hexokinase 1 [Trypanosoma brucei]; recombinant TbHK1, G6PDH-coupled NADH A340; inhibition, % at 10 µM; 0.11% of 220,000 active;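 active means inhibition of 50% or more in the single-dose primary screen; inactive means inhibition below 50%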
HSF1 activator = HSF-1 activators, primary screen, NIH3T3-HGL cells, MG132 stress, luminescence, single point; NIH3T3-HGL HSF-1 luciferase reporter, 8 h; 100% = twice DMSO control signal; activation, % at 9 µM; 1.7% of 300,000 active; AID 504408, 2011;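 active means mean replicate activation of at least 50% with a set share of replicates each reaching 50%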;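 further: 0% = median of the neutral control wells and 100% = twice that signal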
HKDC1 inhibitor = HKDC1 hexokinase inhibitors, primary screen, biochemical, fluorescence, uHTS; recombinant HKDC1, G6PDH/diaphorase resazurin coupled fluorescence; inhibition, % at 20 µM; 0.16% of 340,000 active; AID 493160, 2011;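 active means inhibition above about 35% when tested at 20 µM, limit read from the data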;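 further: plate controls were DMSO wells with enzyme for no effect and DMSO wells lacking enzyme for full effect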
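Incubation: 90 min at room temperature in dark / Material: recombinant HKDC1 (HK5) hexokinase enzyme, produced in-house / Quantity: enzyme 5 µg/mL final / Compound: one dose of 20 µM, 1% DMSO / Reagent: glucose and ATP substrates / Buffer or medium: Tris pH 8.0 buffer with MgCl2, Tween-20, BSA, BME / Technique: resorufin fluorescence at 613 nm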
HSP90 refold inh = HSP90 inhibitors, primary screen, cell lysate, luminescence | Rabbit reticulocyte lysate, luciferase refolding luminescence, 3 h | inhibition, % at 5.6 µM | 0.91% of 290,000 active | AID 1789, 2009;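 active means inhibition above the screen-wide mean plus 3 SD, computed separately per campaign, cut at about 16% in these data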;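 further: 0% = DMSO wells and 100% = 60 µM geldanamycin wells; inhibitors lower the luminescence because luciferase stays unfolded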
Active calls of the source: *.

What do the screens show for `O=C(Cn1cc(C(=O)c2ccco2)c2ccccc21)NCc1ccco1`?
HSF1 inhib: 4; Hsp70 act: 0; TbHK1 inh: -43; HSF1 activator: 10; HKDC1 inhibitor: 6; HSP90 refold inh: -1

Results for CCOC(=O)NC(=O)/C(C#N)=N/Nc1c(F)cccc1F ?
HSF1 inhib: 25; Hsp70 act: 0; TbHK1 inh: -15; HSF1 activator: 64*; HKDC1 inhibitor: -4; HSP90 refold inh: 2

What do the screens show for `O=C(CCl)N=c1sccn1Cc1ccccc1Cl`?
TbHK1 inh: -6; HKDC1 inhibitor: 3; HSP90 refold inh: 1

How did COc1ccc2c(c1OC)C(=O)OC2Nc1ncc(Br)cc1Br (centres undefined) do in these assays?
HSF1 inhib: -3; Hsp70 act: 0; TbHK1 inh: -4; HSF1 activator: 4; HKDC1 inhibitor: 5; HSP90 refold inh: 1

Results for CC(=O)c1cccc(NC(=S)NC(=O)c2ccccc2)c1 ?
HSF1 inhib: 22; Hsp70 act: 2; TbHK1 inh: 15; HSF1 activator: 55*; HKDC1 inhibitor: -9; HSP90 refold inh: -2

How did C=CCNc1nnc(Cc2ccc(C(C)C)cc2)c(=O)[nH]1 do in these assays?
HSF1 inhib: 5; HSF1 activator: 26; HKDC1 inhibitor: -2; HSP90 refold inh: -1

Results for COc1cccc(C(=O)N2CCN(C(=O)COc3ccc4ccccc4c3)CC2)c1 ?
HSF1 inhib: 6; HSF1 activator: -5; HKDC1 inhibitor: 4; HSP90 refold inh: 5

How did Cc1ccc2cccc(NS(=O)(=O)c3ccccc3)c2n1 do in these assays?
HSF1 inhib: 137; HSF1 activator: 140*; HKDC1 inhibitor: 4; HSP90 refold inh: 0

How did COc1ccc(OC(=O)c2ccncc2)cc1 do in these assays?
HSF1 inhib: -5; Hsp70 act: 0; TbHK1 inh: 1; HSF1 activator: 2; HKDC1 inhibitor: -2; HSP90 refold inh: -2

How did Nc1nnnn1CC(=O)N/N=C/c1cccs1 do in these assays?
HSF1 inhib: 2; TbHK1 inh: -16; HSF1 activator: 21; HKDC1 inhibitor: -4; HSP90 refold inh: -4

How did COc1ccc2[nH]c(=O)c(CN(Cc3ccccc3)C(=S)NCC3CCCO3)cc2c1 (centres undefined) do in these assays?
HSF1 inhib: 6; Hsp70 act: 0; TbHK1 inh: -2; HSF1 activator: 10; HKDC1 inhibitor: 18; HSP90 refold inh: 1

What do the screens show for `CCOC(=O)c1c(NC(=O)OC)sc(C(=O)N(CC)CC)c1C`?
HSF1 inhib: -72*; Hsp70 act: 0; TbHK1 inh: 0; HSF1 activator: -78; HKDC1 inhibitor: -5; HSP90 refold inh: 4

How did COc1nc(N(C)C)nc(N(C#N)S(=O)(=O)c2ccc(C)cc2)n1 do in these assays?
HSF1 inhib: -6; HSF1 activator: 13; HKDC1 inhibitor: -1; HSP90 refold inh: -1

What do the screens show for `Cc1ccc(NC(=S)N2CCn3cccc3C2c2cccnc2)cc1` (centres undefined)?
HSF1 inhib: 5; Hsp70 act: 0; TbHK1 inh: -4; HSF1 activator: 2; HKDC1 inhibitor: -2; HSP90 refold inh: -3

How did N#CCCN(C(=S)Nc1ccc(S(=O)(=O)N2CCOCC2)cc1)c1ccccc1F do in these assays?
HKDC1 inhibitor: -3

How did COc1cccc(NC=C2C(=O)OC3(CCCCC3)OC2=O)c1 do in these assays?
HSF1 inhib: 28; Hsp70 act: 0; TbHK1 inh: -13; HSF1 activator: 59*; HKDC1 inhibitor: 7; HSP90 refold inh: 7

How did CCN1C(=O)[C@@H]2Cc3c([nH]c4ccccc34)C(c3ccc(OC)cc3)N2C1=S (some centres undefined) do in these assays?
HSF1 inhib: 7; HSF1 activator: 9; HKDC1 inhibitor: -2; HSP90 refold inh: 3

Results for Cn1c(CCN2CCCCC2)nc2cc(NC(=O)COc3ccccc3)ccc21 ?
HSF1 inhib: 54; HSF1 activator: 58*; HKDC1 inhibitor: 2; HSP90 refold inh: -1

What do the screens show for `Cc1ccc(/C=C2\Sc3ccccc3C2=O)s1`?
HSF1 inhib: -2; Hsp70 act: 0; TbHK1 inh: -3; HSF1 activator: 30; HKDC1 inhibitor: -2; HSP90 refold inh: -2

What do the screens show for `Cc1ccc(Cn2ccc(NC(=O)c3nn(C)cc3[N+](=O)[O-])n2)cc1`?
HSF1 inhib: 56; Hsp70 act: 0; TbHK1 inh: -4; HSF1 activator: 76*; HKDC1 inhibitor: -9; HSP90 refold inh: 4

What do the screens show for `Cc1ccc2[nH]c(=O)c(CN(CCc3ccccc3)C(c3nnnn3Cc3ccco3)C(C)C)cc2c1` (centres undefined)?
HSF1 inhib: 67; TbHK1 inh: -6; HSF1 activator: 82*; HKDC1 inhibitor: 5; HSP90 refold inh: 5

Results for COc1ccc(Cl)cc1S(=O)(=O)N1CCC(C(=O)NCCc2ccccc2)CC1 ?
HSF1 inhib: -79*; HSF1 activator: -84; HKDC1 inhibitor: -6; HSP90 refold inh: -3

What do the screens show for `CC(=O)N1CCC2(CC1)C/C(=N\NC(=S)Nc1ccccc1F)c1cc(O)ccc1O2`?
HSF1 inhib: -52*; Hsp70 act: 0; TbHK1 inh: -22; HSF1 activator: -58; HKDC1 inhibitor: -18; HSP90 refold inh: 4

Results for O=C(COc1ccc(F)cc1)c1ccc2c(c1)CCCC2 ?
HSF1 inhib: 47; Hsp70 act: 0; TbHK1 inh: 10; HSF1 activator: 78*; HKDC1 inhibitor: 0; HSP90 refold inh: -1

How did O=C(N=C1c2ccccc2CN1c1ccccc1)c1cccc([N+](=O)[O-])c1 do in these assays?
HSF1 inhib: 0; Hsp70 act: 0; TbHK1 inh: -2; HSF1 activator: 19; HKDC1 inhibitor: -5; HSP90 refold inh: 0

Results for CCN(CC)S(=O)(=O)c1ccc(C)c(NC(=O)CNc2cccc(S(=O)(=O)N3CCOCC3)c2)c1 ?
HSF1 inhib: -2; HSF1 activator: -14; HKDC1 inhibitor: 0

What do the screens show for `Cc1ccccc1-c1nnc(SCC(=O)Nc2cccnc2Cl)o1`?
HKDC1 inhibitor: 16

What do the screens show for `Cc1ccc(S(=O)(=O)NCC(=O)OC(C)C(=O)NC(=O)NC2CCCCC2)cc1C` (centres undefined)?
HKDC1 inhibitor: 0

Results for O=C1Nc2ccc(Br)cc2/C1=C/C(=O)c1ccccc1 ?
HKDC1 inhibitor: 20

What do the screens show for `Fc1ccc(CNCc2ccccc2Cl)cc1`?
HSF1 inhib: -53*; Hsp70 act: 0; TbHK1 inh: -1; HSF1 activator: -61; HKDC1 inhibitor: -9; HSP90 refold inh: 4
